ChEMBL document CHEMBL1122044, “Antiinflammatory agents. 2. Syntheses and antiinflammatory activity of substituted 2-aminophenylacetic acid derivatives” (J Med Chem, 1982)

Experiments:
Cyclooxygenase [1] = molecular target: T1, Cyclooxygenase (Bos taurus, UniProt O62664+O62698); experiment: Evaluated for the inhibition of Prostaglandin synthetase obtained from bovine seminal vesicles at the dose of 20 mg/kg (p.o.); parameters: dose 20 mg/kg, route oral
T1 sequence (O62664 whole entry): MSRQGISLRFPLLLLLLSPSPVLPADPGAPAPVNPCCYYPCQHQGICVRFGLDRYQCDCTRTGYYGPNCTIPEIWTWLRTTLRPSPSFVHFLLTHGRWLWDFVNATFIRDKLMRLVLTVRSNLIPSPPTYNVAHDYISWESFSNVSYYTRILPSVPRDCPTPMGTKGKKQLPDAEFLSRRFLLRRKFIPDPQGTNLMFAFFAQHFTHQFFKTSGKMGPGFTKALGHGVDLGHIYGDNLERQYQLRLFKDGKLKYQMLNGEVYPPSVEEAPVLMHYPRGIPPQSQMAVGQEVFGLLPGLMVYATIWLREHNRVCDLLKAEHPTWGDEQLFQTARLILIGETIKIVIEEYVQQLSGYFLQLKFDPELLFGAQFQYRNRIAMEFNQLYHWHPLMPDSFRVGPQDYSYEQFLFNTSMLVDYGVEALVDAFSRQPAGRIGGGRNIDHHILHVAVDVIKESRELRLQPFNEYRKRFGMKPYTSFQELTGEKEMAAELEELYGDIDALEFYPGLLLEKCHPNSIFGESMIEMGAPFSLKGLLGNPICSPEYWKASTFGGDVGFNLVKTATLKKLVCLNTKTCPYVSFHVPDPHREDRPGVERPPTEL
T1 sequence (O62698 whole entry): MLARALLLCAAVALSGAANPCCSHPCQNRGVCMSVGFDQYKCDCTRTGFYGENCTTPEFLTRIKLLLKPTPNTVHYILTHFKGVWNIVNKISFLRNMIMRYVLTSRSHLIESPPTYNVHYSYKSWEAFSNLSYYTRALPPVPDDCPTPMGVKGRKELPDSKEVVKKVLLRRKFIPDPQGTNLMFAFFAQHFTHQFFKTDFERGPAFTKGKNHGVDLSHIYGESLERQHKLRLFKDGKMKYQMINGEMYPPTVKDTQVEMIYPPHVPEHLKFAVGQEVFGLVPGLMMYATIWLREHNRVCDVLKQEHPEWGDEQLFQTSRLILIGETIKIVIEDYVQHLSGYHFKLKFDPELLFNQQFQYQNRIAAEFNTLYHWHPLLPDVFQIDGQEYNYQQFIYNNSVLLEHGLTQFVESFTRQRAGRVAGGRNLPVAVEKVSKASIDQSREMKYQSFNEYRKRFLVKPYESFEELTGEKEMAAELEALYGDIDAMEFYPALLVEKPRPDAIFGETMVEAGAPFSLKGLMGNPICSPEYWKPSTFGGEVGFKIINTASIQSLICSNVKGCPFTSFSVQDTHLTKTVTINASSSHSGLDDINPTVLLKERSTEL
In short: (§1)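 Cyclooxygenase-containing enzyme was a lyophilized 600g supernatant of bovine seminal vesicle homogenate in 0.05 M phosphate, pH 7.8. The assay used 0.1 M phosphate pH 7.8 with epinephrine and enzyme, and drug stocks of 3×10^-1 to 3×10^-6 M. After 3 min at 30 °C, arachidonic acid was added. Activity was taken as substrate minus basal O2-uptake rate, run in triplicate, and IC50 came from regression on log concentration.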

Rattus norvegicus [2] = experiment: Percent change of the antiinflammatory activity in the 5-h Evans Blue-Carrageenan induced pleural effusion assay at the dose of 4.0 mg/kg (p.o.); type: functional; conditions: route oral
In short: (§2)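 Six fasted male rats per group received compound orally by gavage (10 mL/kg) in vehicle containing 0.5% Tween 80. Pleural effusion was induced by intrapleural injection of 5 mL 0.075% Evans blue–0.5% carrageenan type 7 and measured after 5 h. Results are given as percent change in pleural fluid volume versus a concurrent control group, with indomethacin 4.0 mg/kg as standard.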

Rattus norvegicus [3] = experiment: Percent change of the antiinflammatory activity in the 5-h Evans Blue-Carrageenan induced pleural effusion assay at the dose of 20 mg/kg (p.o.); type: functional; conditions: route oral; in short: as §2
Rattus norvegicus [4] = experiment: Evaluated for the antiinflammatory activity in the 5-h Evans Blue-Carrageenan induced pleural effusion assay at the dose of 20 mg/kg (p.o.); type: functional; conditions: route oral; in short: as §2
Rattus norvegicus [5] = experiment: Evaluated for the antiinflammatory activity in the 5-h Evans Blue-Carrageenan induced pleural effusion assay at the dose of 4.0 mg/kg (p.o.); type: functional; conditions: route oral; in short: as §2
Cyclooxygenase [6] = molecular target: T1, Cyclooxygenase; experiment: Evaluated for the inhibition of Prostaglandin synthetase obtained from bovine seminal vesicles at the dose of 100 mg/kg (p.o.); parameters: dose 100 mg/kg, route oral; in short: as §1
Rattus norvegicus [7] = experiment: Percent change of the antiinflammatory activity in the 5-h Evans Blue-Carrageenan induced pleural effusion assay at the dose of 100 mg/kg (p.o.); type: functional; conditions: route oral; in short: as §2
Rattus norvegicus [8] = experiment: Evaluated for the antiinflammatory activity in the 5-h Evans Blue-Carrageenan induced pleural effusion assay at the dose of 100 mg/kg (p.o.); type: functional; conditions: route oral; in short: as §2
Cyclooxygenase [9] = molecular target: T1, Cyclooxygenase; experiment: Evaluated for the inhibition of Prostaglandin synthetase obtained from bovine seminal vesicles at the dose of 4 mg/kg p.o.; parameters: dose 4 mg/kg, route oral; in short: as §1
Rattus norvegicus [10] = experiment: Persent change of the antiinflammatory activity in the 5-h Evans Blue-Carrageenan induced pleural effusion assay at the dose of 4.0 mg/kg (p.o.); type: functional; conditions: route oral; in short: as §2
Rattus norvegicus [11] = experiment: Percent activity in the 5-h Evans Blue-Carrageenan induced pleural effusion assay at the dose of 100 mg/kg (p.o.); type: functional; conditions: route oral; in short: as §2
Rattus norvegicus [12] = experiment: Percent activity in the 5-h Evans Blue-Carrageenan induced pleural effusion assay at the dose of 20 mg/kg (p.o.); type: functional; conditions: route oral; in short: as §2
Rattus norvegicus [13] = experiment: Persent change of the antiinflammatory activity in the 5-h Evans Blue-Carrageenan induced pleural effusion assay at the dose of 20 mg/kg (p.o.); type: functional; conditions: route oral; in short: as §2
Cyclooxygenase [14] = molecular target: T1, Cyclooxygenase; experiment: Evaluated for the inhibition of prostaglandin synthetase obtained from bovine seminal vesicles at the dose of 4.0 mg/kg (p.o.); parameters: dose 4 mg/kg, route oral
Rattus norvegicus [15] = experiment: Percent change of the antiinflammatory activity in the 5-h Evans Blue-Carrageenan induced pleural effusion assay at the dose of 0.8 mg/kg (p.o.); type: functional; conditions: route oral; in short: as §2
Rattus norvegicus [16] = experiment: Percent activity in the 5-h Evans Blue-Carrageenan induced pleural effusion assay at the dose of 0.16 mg/kg (p.o.); type: functional; conditions: route oral; in short: as §2
Rattus norvegicus [17] = experiment: Evaluated for the antiinflammatory activity in the 5-h Evans Blue-Carrageenan induced pleural effusion assay at the dose of 0.16 mg/kg (p.o.); type: functional; conditions: route oral; in short: as §2
Rattus norvegicus [18] = experiment: Evaluated for the antiinflammatory activity in the 5-h Evans Blue-Carrageenan induced pleural effusion assay at the dose of 0.8 mg/kg (p.o.); type: functional; conditions: route oral; in short: as §2
Rattus norvegicus [19] = experiment: Percent activity in the 5-h Evans Blue-Carrageenan induced pleural effusion assay at the dose of 4.0 mg/kg (p.o.); type: functional; conditions: route oral; in short: as §2
Rattus norvegicus [20] = experiment: Persent change of the antiinflammatory activity in the 5-h Evans Blue-Carrageenan induced pleural effusion assay at the dose of 0.16 mg/kg (p.o.); type: functional; conditions: route oral; in short: as §2
Rattus norvegicus [21] = experiment: Persent change of the antiinflammatory activity in the 5-h Evans Blue-Carrageenan induced pleural effusion assay at the dose of 0.8 mg/kg (p.o.); type: functional; conditions: route oral; in short: as §2

| IC50 (Cyclooxygenase [1]) | SMILES | Change (Rattus norvegicus [2]) | Change (Rattus norvegicus [3]) | Pleural fluid (Rattus norvegicus [4]) | Pleural fluid (Rattus norvegicus [5]) | Change (Rattus norvegicus [10]) | further results |
| --- | --- | --- | --- | --- | --- | --- | --- |
| 12 µM | CC(C(=O)[O-])c1ccc(-c2ccccc2)cc1.[Na+] (centres undefined) | -42% | -52% | 2.9 mL | 3.4 mL |  |  |
|  | O=C([O-])Cc1cccc(C(=O)c2ccccc2)c1Cl.[Na+] |  |  |  |  |  | IC50 (Cyclooxygenase [6]): > 100 µM; Change (Rattus norvegicus [7]): -8%; Pleural fluid (Rattus norvegicus [8]): 5.7 mL |
|  | CC(C(=O)[O-])c1cccc(C(=O)c2ccccc2)c1N.[Na+] (centres undefined) | -4% |  |  | 6 mL |  | IC50 (Cyclooxygenase [6]): 1 µM; Change (Rattus norvegicus [7]): -38%; Pleural fluid (Rattus norvegicus [8]): 3.4 mL |
|  | O=C([O-])Cc1cccc(C(=O)c2ccccc2)c1.[Na+] |  |  |  | 5.9 mL | -7% | IC50 (Cyclooxygenase [9]): 40 µM |
|  | CN(C)c1c(CC(=O)[O-])cccc1C(=O)c1ccccc1.[Na+] | -5% |  | 5.2 mL | 5.9 mL |  | IC50 (Cyclooxygenase [6]): > 1000 µM; Change (Rattus norvegicus [11]): -36%; Change (Rattus norvegicus [12]): -16%; Pleural fluid (Rattus norvegicus [8]): 3.9 mL |
| 170 µM | Nc1cc(-c2ccccc2)ccc1CC(=O)[O-].[Na+] | -9% | -34% | 3.9 mL | 5.4 mL |  |  |
| 420 µM | O=C([O-])Cc1ccc(-c2ccccc2)cc1.[Na+] | -21% | -35% | 3.9 mL | 4.7 mL |  |  |
| 420 µM | Nc1c(CC(=O)[O-])cccc1Oc1ccccc1.[Na+] | 4% | -7% | 5.1 mL | 5.7 mL |  |  |
| > 1000 µM | O=C([O-])Cc1cccc(Oc2ccccc2)c1.[Na+] |  |  | 4.9 mL | 5.1 mL | -7% | Change (Rattus norvegicus [13]): -11% |
|  | Nc1c(CC(=O)[O-])cccc1C(=O)c1ccccc1.[Na+] [AMFENAC SODIUM] | -25% |  |  | 4.5 mL |  | IC50 (Cyclooxygenase [14]): 0.2 µM; Change (Rattus norvegicus [15]): -17%; Change (Rattus norvegicus [16]): -15%; Pleural fluid (Rattus norvegicus [17]): 5.1 mL; Pleural fluid (Rattus norvegicus [18]): 5 mL |
| 98 µM | CC(C(=O)[O-])c1cccc(Oc2ccccc2)c1.[Na+] (centres undefined) [FENOPROFEN SODIUM] |  | -29% | 3.9 mL | 5.2 mL |  | Change (Rattus norvegicus [19]): -6% |
|  | COc1ccc2c(c1)c(CC(=O)O)c(C)n2C(=O)c1ccc(Cl)cc1 [INDOMETHACIN] |  |  |  | 4 mL | -28% |  |
|  | CC(C(=O)[O-])c1cccc(C(=O)c2ccccc2)c1.[Na+] (centres undefined) [KETOPROFEN SODIUM] |  |  |  | 3.6 mL | -41% | IC50 (Cyclooxygenase [9]): 3.4 µM; Change (Rattus norvegicus [20]): -4%; Change (Rattus norvegicus [21]): -24%; Pleural fluid (Rattus norvegicus [17]): 5.8 mL; Pleural fluid (Rattus norvegicus [18]): 4.6 mL |
